For 38 variants, yeast fitness results are on record in the RNAGym collection of RNA variant scans (doi:10.1126/science.aae0568).

To fix the notation:
B1: tRNA (parent)
chain: GUUCCGUUGGCGUAAUGGUAACGCGUCUCCCUCCUAAGGAGAAGACUGCGGGUUCGAGUCCCGUACGGAACG

Variants at the floor of the assay were thinned out.

Variants of B1 are the subject of this data set. Put plainly: yeast fitness relative to wild type (ratio to wild type); higher = fitter; tRNA-Arg(CCU), competitive growth, 37 C, YPD. In outline:
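Amplicons of the tRNA-Arg(CCU) gene were sequenced, 100-nucleotide paired-end, from the start population and from each end population of a pooled yeast competition. The competition, in six parallel replicates, lasted 24 hours in YPD at 37°C. Fitness relative to wild type was calculated from changes in genotype frequencies. Genotypes had to have ≥ 100 starting reads, and estimates < 0.5 were set to 0.5.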
In the case of GUUCCGUUGGCGUAAUGCUAACGCGUCUCCCUCCUAAGGAGAUGACUGCGGGUUCGAGUCCCGUACGGAACG [G18C A43U], the yeast fitness worked out at 0.674.
To GUUCCGUUGGCGUAAUGGUAACCCGCUUCCCUCCUAAGGAGUAGACUGCGGGUUCGAGUCCCGUACGGAACG [G23C U26C C27U A42U] belongs 0.566; to GUUCCGUUGGCAUAAUGGUUUCGCGUCUCCCUCGUAAGGAGAAGACUGCGGGUUCGAGUCCCCUACGGAACG [G12A A20U A21U C34G G63C], not above 0.5; to GUUCCGUUGGCGUAAUGGUAACGCGUCUCGCUCCUAAGGAGAAGACUGAGGGUUCGAGUCCCGUACGGAACG [C30G C49A], not above 0.5.
To GUUCAGUUGGCGUAAUGGUAACGCGUCUCCCUCCUAACGAGAAGACUGCGAGUUCGAAUCCCGUACGGAACG [C5A G38C G51A G58A] belongs 0.506.
GUUCGGUUGGCGUAAUGGUAACGCGUCUCCCUCUCAAGGAGAAGACUGCGGGUUCGAGUCCCGUACGGAACG [C5G C34U U35C]: the yeast fitness came to 0.545.
The same measure for GUUCCGUUGGCGUAAAGGUAACGCGUCUCCCUCCUAAGGAGAAGACUGGGGGUUCGAGUCCCGUACGGAACG [U16A C49G]: 0.769.
To GUUCCGUUGGCGUAAUGGUAACGCGUCUCCCUCCUAAGGAAAAGACUGGGGGUUCGAGUCCCGUACGGAACG [G41A C49G] belongs 0.655; to GUUGCGUGGGCGUAAUGCUAACGCGUCUCCCUCCUAAGGAGAAGACUGUGGGUUCGAAUCCCGUACAGAACG [C4G U8G G18C C49U G58A G67A], not above 0.5; to GUUCCGUUGGCGUGUUGGUAACGCGUCUCCCUCCCAAGGAGAAGACUGCGGGUUCGAGUCCCGUACGGAACG [A14G A15U U35C], not above 0.5.
To GUUCCCUUGGCGUAAUGGUAACGCGUCUCCCUCCUAAGGAAAAGUCUGCGGGUUCGAGUCCCGUACGGAACG [G6C G41A A45U] belongs not above 0.5.
With GUUCCCUUGGCGUAAUGGUAACGCGUCUCCCUCCUUAGGAGAGGACUAUGGGCUCGAGUCCCGUACGGAACG [G6C A36U A43G G48A C49U U53C], the yeast fitness was not above 0.5.
To GAUCCGUUGGGGUAAUGGUAGCGCGUCUCCCUCCUAAGGAGAAGACUGCGGGUUCGAGUCCCGUACGGAACG [U2A C11G A21G] belongs 0.567; to GUUCCGUUGGCUUAAUGGUAACGCGUCUCCCUCCUGAGGAGAAGACUGCGGGUUCGAGUCCCGUACGGUACG [G12U A36G A69U], 0.733; to GUUUCGUUGGAGUAAUGGUAACGCGUCUCCCUCCUACGGAGAAGACUGCGGGUUCGGGUCCCGUACGGAACG [C4U C11A A37C A57G], not above 0.5.
The same measure for GUUCCGUUGGCGUAAUGGUAACGCGUCUCCCUCCUAAGCAGAAGACUGCGGGUUCGAGUCCCGUGCGGAUCG [G39C A65G A70U]: not above 0.5; for GUUCCGUUGGCGUAAUGGUGACGCGUCUCCCUCCUAAGGAGAAGAAUGCGGGUUCGAGUCCCGUACGGAACG [A20G C46A]: 0.925.
To GUGCCGUUGGCGUAAUGGUAACGCGUCUCCCUCCUAAGGAGAUGACUGCGGGCACGCGUCCCGUCCGGAACG [U3G A43U U53C U54A A57C A65C] belongs not above 0.5; to GUUCCGUUGGCGUAAUCGUAACGCGUCUCCGUCCUAAGGAGAAGACUGCGGGUUCGAGUCCCGUACGGAACG [G17C C31G], 0.634; to GUUACGUUGGCGUAAUGGUAACGCGUCUCCCUCCUAAGGAGAAGACUGCGGGUUCGAGUCCCGUACGGUACG [C4A A69U], 0.952.
In the case of GUUCCGUUGGCGUAAUGGUUACGCGUCUGCCUUCUAAGGAGAAGACUGCGGGUUCGAGUCCCGUCUGGAACG [A20U C29G C33U A65C C66U], the yeast fitness was not above 0.5.
To GUUCCGUUGGCGUAAUGGUAACGCGUAUCCCUCCUAAGGAGAAGACUGCGGGUUCGAGUCCUGUCCGGAACG [C27A C62U A65C] belongs 0.63; to GUUCCGUUGGCGUAAUGGUAGCGCGUCCCCCUCCUAAGGAGAAGACUGCGGGUUCGAGUCCCGUGCGGAACG [A21G U28C A65G], 0.779.
Turning to GUUCCGUUGGCGUAAUGGUGACGCGUCUCCUUCCUAAGGAGAAGACUGCGGGUUCGAGUCCCGUUCGGAACG [A20G C31U A65U], the yeast fitness was 0.695.
To GUUCCGUUGGGGUAAUGGUAACGCGUCUCCCUCCUAAGGAGCAGACUGCGGGUUCGAGUCCCGUACGCAACG [C11G A42C G68C] belongs not above 0.5.
The same measure for GUUCCGCUGACGUAAUGGUAACGCGUCUCCCUCAUAAGGAGAAGACUGCGGGUUCGAGUCCCAUACGGAACG [U7C G10A C34A G63A]: 0.555; for GUGCCGUUGGCGUACUGGUAACGCGUCUCGCUGCUACGGAGAAGACUGCGGGUUCGAGUCCCGUACGGAACG [U3G A15C C30G C33G A37C]: 0.795.
To GUUCCGUUGGCGUUAUGGUAACGCGUCUCCCUCUUAAGCAGAAGACUGCGGGUUCGAGUCCCGUACGGAACG [A14U C34U G39C] belongs 0.56.
Consider GUUCCGUUGGCGUAAUGGUAAUGCGUCUCCCUCCUAAGGAGAAGACUGCGGGUUCGAGUCAUGUACGGAACG [C22U C61A C62U], for which the yeast fitness is 0.586.
The same measure for GUUCCGUUGGCGUACUGGUAACGCGUCUCGCUCCUACGGAGAAGACUGCGGGUUCGAGUCCCGUACGGAACG [A15C C30G A37C]: not above 0.5; for GUUCCGUUGGCGUAAUCGUAACGCGUCUCCCUCUUAAGGAGAAGACUGCGGGUUCGGGUCCCGUACGGAUCG [G17C C34U A57G A70U]: 0.558; for GUUCCGUUGGCGUCAUGGUAACGCGUCUCCCUCCUAAGGAGAAGACUGCGGGUUCGUGUCCUGUACAGAACG [A14C A57U C62U G67A]: 0.508.
To GUUACGUUGGUGUAAUGGUAACGCGUCUCCCUCCUAAGCAGAAGCCUGCGGGUUCGAGUCCCGUACGGAACG [C4A C11U G39C A45C] belongs not above 0.5; to GUCCAGUUGGCGUAAUGGUAACGCGUCUCCCUCCUAAGGAGAAGACUGCGGGUUAGAGUACCGUACGGAACG [U3C C5A C55A C60A], not above 0.5.
To GAUCCGCUGGCGUAAUCGUAACGCGUCUACCUCCUAAGGAGAAGUCUGCGGGUUCGAGCCCCGUACGGAACG [U2A U7C G17C C29A A45U U59C] belongs 0.902; to GUUCCGUUGGCGUAAUGGUAACGCGUCUCCCUCCUAAGGAGAAGACUGCGCGUUCGAGUCCCGUACAGAACG [G51C G67A], 0.572; to GUUCCGUUCGCGUAAAGGUAACGCGUCUACCUCCUAAGGAGAAGACUGCGGGUUCGACUCCCGUACGGUACG [G9C U16A C29A G58C A69U], 0.645.
Take GUUCCGUUGGCGUAAUAGUAACGCGUCUCCCUCCUAAGGAGAAGACUGCAGGUUCGAGUCCCGUACGGAACG [G17A G50A]: the yeast fitness turned out to be 0.833.
